# Experimental data taken from PMC3788622 (Journal of Medicinal Chemistry, 2013).
# Entries after “also recorded” stand apart in the source; their conditions may differ.
# Tests used:
# LNCaP xenografts = conditions: immunocompromised mice, three sc injections at 1 mg/kg; cited from earlier work
# male C57BL/6J mice [1] = test: Histopathology after single subcutaneous injection; type: in vivo, mouse
# Method in brief: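 After the single sc dose (1, 3 or 10 mg/kg, 25% DMSO/saline, 9-day observation), two representative mice per group were fixed in 10% formalin. A veterinary pathologist examined cecum, duodenum, heart, ileum, kidney, liver, lung, pancreas, spleen and stomach, blinded to animal identity.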
# male C57BL/6J mice [2] = test: Histopathology after multiple subcutaneous injections; type: in vivo, mouse; conditions: 1 mg/kg sc every 3 days, three injections
# p53 [3] = test: p53 protein ELISA; type: cell-based; conditions: LNCaP cells, 10 μM, 72 h
# Method in brief: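 LNCaP cells were treated with 10 μM test compound for 72 h. Controls were DMSO vehicle and 1 μM doxorubicin for 24 h. RPB1 was measured with an RPB1-specific ELISA kit and total p53 with a pan-p53 ELISA kit, each following the kit instructions, in biological triplicates.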
# male C57BL/6J mice [4] = test: Escalating single dose subcutaneous injections: animal weight and behavior; type: in vivo, mouse; conditions: single sc injection at 1, 3, and 10 mg/kg, observed 9 days
# Method in brief: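 Male C57BL/6J mice, 8 weeks old, were acclimatised 3 days after arrival. Groups of four received one sc dose of 1, 3 or 10 mg/kg in up to 200 μL 25% DMSO/saline. Doses were set by UV/vis using ε 69 500 M–1·cm–1 near 315 nm. Mice were weighed daily for 9 days, then sacrificed. Humane end point was visible duress or weight loss over 15% of starting weight.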
# male C57BL/6J mice [5] = test: Serum markers of liver and kidney damage after multiple subcutaneous injections; type: in vivo, mouse; conditions: 1 mg/kg sc every 3 days, three injections
# Method in brief: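 Male C57BL/6J mice, 8 weeks old, were dosed in groups of three with 1 mg/kg sc every 3 days for three injections and sacrificed 2 days after the last. Weight was recorded on injection days and at the end point. Retro-orbital blood was spun at 6000 rpm for 5 min. Serum ALT, AST, total bilirubin, BUN and creatinine were assayed blinded.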
# p53 [6] = conditions: cited from earlier work
# male C57BL/6J mice [7] = test: Serum markers of liver and kidney damage after single subcutaneous injection; type: in vivo, mouse; conditions: single sc dose 1, 3, 10 mg/kg; dose stated in the value
# Method in brief: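 All mice from the single sc dose groups (1, 3, 10 mg/kg in 25% DMSO/saline, n = 4, 9-day observation) were bled retro-orbitally. Serum was obtained by centrifugation at 6000 rpm for 5 min. ALT, AST, total bilirubin, BUN and creatinine were measured externally, blinded to animal identity.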
structure (smiles),measurement,setting,value
"CN(CCCNC(=O)c1cccc(C(=O)O)c1)CCCNC(=O)c1cc(NC(=O)c2cc(NC(=O)c3cc(NC(=O)c4nc(NC(=O)[C@H](N)CCNC(=O)c5cc(NC(=O)c6cc(NC(=O)c7cc(NC(=O)c8nccn8C)cn7C)cn6C)cn5C)cn4C)cn3C)cn2C)cn1C [Polyamide 1, ImPyPyPy-2-(R)^H2Nγ-ImPyPyPy∼NHMe∼IPA]",Growth of LNCaP xenografts,LNCaP xenografts,suppress the growth of LNCaP xenografts
same,Liver lesions by histopathology (in words),male C57BL/6J mice [1]; single sc dose 3 mg/kg,Mild hepatocellular necrosis and apoptosis
same,Kidney lesions by histopathology (in words),male C57BL/6J mice [1]; single sc dose 10 mg/kg,Milder tubular regeneration and karyomegaly
same,Liver lesions by histopathology (in words),male C57BL/6J mice [1]; single sc dose 10 mg/kg,Mild hepatocellular necrosis and apoptosis
same,Kidney lesions by histopathology (in words),male C57BL/6J mice [2],"mild variable tubular attenuation, karyomegaly, and epithelial necrosis and apoptosis"
same,Liver lesions by histopathology (in words),male C57BL/6J mice [2],mild multifocal hepatocellular necrosis and apoptosis
same,Cellular level of p53 protein,p53 [3],increases
same,Weight loss,male C57BL/6J mice [4],significant weight loss only at 10 mg/kg
same,Alteration of liver and kidney serum markers (in words),male C57BL/6J mice [5],elevated AST and ALT
same,Effect on cellular p53 protein,p53 [6],increase cellular p53 protein
same,Elevation of serum markers of liver and kidney damage (in words),male C57BL/6J mice [7],"significant elevation of AST, ALT, and total bilirubin at 10 mg/kg; also recorded: moderate elevation of ALT at 3 mg/kg; also recorded: Elevation of creatinine and blood urea nitrogen (BUN) was not observed for any dose level"
